The values that follow come from the array DNA melting data of Ke et al. (doi:10.1101/2024.01.08.574731).

A short description of data set [1]: folding enthalpy; higher = less favourable; fluorescence melt of hairpins on a sequencing array, two-state fit. The following applies: sodium 0.088 M. The procedure, abridged:
(§1)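 Folding enthalpy and melting temperature come from bootstrapped two-state fits to Cy3 fluorescence of library hairpins carrying annealed Cy3 and quencher oligos on a sequenced MiSeq flow cell. Imaging was done in 50 mM Na-HEPES pH 8.0, 25 mM NaCl, stepping by 2.5 °C up to 60 °C, and signals were normalised to pre-quench Cy3 and to control constructs. Results of four replicates were combined by inverse variance, and fitted temperatures were raised by 9.35 °C to match UV melts.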

The nature of data set [2]: melting temperature; fluorescence melt of hairpins on a sequencing array, two-state fit, raised by 9.35 °C to match UV melts. The settings on record: sodium 0.088 M. The method, boiled down:
as §1

Turning to GCCCACGGAAACATGGGC (((((.(....).))))), the folding enthalpy in data set [1] is -30.8 kcal/mol. The Tm in data set [2] stood at 50.7 °C.
For GTCTCCGGAAACAGAGAC (((((.(....).))))) the same measures were -25.8 kcal/mol and 38.3 °C.
With CTGGAGAAATCCAG (((((....))))), in data set [1], the folding enthalpy was -27.1 kcal/mol. Also, in data set [2], the Tm was 43.6 °C.
For GTGTTCGGAAACGAACAC (((((((....))))))) the same measures were -36.3 kcal/mol and 67.9 °C.
Taken in the same sequence, the figures for GTGATCGGAAACGATTGC (..((((....))))..) were -22.1 kcal/mol and 40.5 °C.
For GTGACCGGAAACGGTTGC (..((((....))))..) the same measures were -17.9 kcal/mol and 47.6 °C.
In the case of GTCCTCACGAAAGTGGAC (((..(((....)))))), the folding enthalpy in data set [1] was -17.2 kcal/mol. The Tm in data set [2] came out at 43 °C.
Regarding CCAAAGAAATTTGG (((((....))))), the folding enthalpy in data set [1] is -8.79 kcal/mol. Further, in data set [2], the Tm was 30.9 °C.
Take GCGCCCGGAAACGGGCAC (.(((((....))))).): the folding enthalpy in data set [1] is -9.09 kcal/mol. The Tm in data set [2] came out at 55.4 °C.
Turning to GATCGAACGTTCGATC ((((((....)))))), in data set [1], the folding enthalpy is -49.3 kcal/mol. In data set [2], the Tm is 56.7 °C.
Taken in the same sequence, the figures for GCTGGTCCGAAAGGAAGC (((..(((....)))))) were -13.2 kcal/mol and 34.9 °C.
Consider GATCCATACTTGGATC ((((((....)))))), for which the folding enthalpy in data set [1] was -37.3 kcal/mol. In data set [2], the Tm was found to be 54.4 °C.
For GCCCGGCGAAAGCCAAGC ((..(((....)))..)) the same measures were -10.7 kcal/mol and 35.7 °C.
Taken in the same sequence, the figures for GATCTGAACCAGATC ((((((...)))))) were -34.6 kcal/mol and 46 °C.
Taken in the same sequence, the figures for GATCCGACCCGGATC ((((((...)))))) were -39.9 kcal/mol and 56.6 °C.
In the case of GAACCGCGAAAGCGTTTC (((.(((....))).))), the folding enthalpy in data set [1] was -20.5 kcal/mol. For the same sequence, in data set [2], the Tm was found to be 42.3 °C.
Taken in the same sequence, the figures for GATCCCAGAGGGATC ((((((...)))))) were -34.2 kcal/mol and 68.5 °C.
Taken in the same sequence, the figures for GGTCCGACGAAAGTCACC (((..(((....)))))) were -14.1 kcal/mol and 28.4 °C.
Consider GATCCGGCGACGGATC ((((((....)))))), for which, in data set [1], the folding enthalpy was -33.4 kcal/mol. In addition, in data set [2], the Tm is 67.4 °C.
For GGAGAAGGAAACCTCTCC (((((.(....).))))) the same measures were -28.6 kcal/mol and 37.7 °C.
For GATACACGAAAGTGAATC (((.(((....))).))) the same measures were -22.1 kcal/mol and 45.2 °C.
Taken in the same sequence, the figures for GCACGGCGAAAGCTGAGC ((.(.((....)).).)) were -19 kcal/mol and 55.8 °C.
On to GGCCTCGAAAGAGAGGCC ((((((....)))..))), for which the folding enthalpy in data set [1] is -29.1 kcal/mol. In addition, the Tm in data set [2] came out at 66.9 °C.
Taken in the same sequence, the figures for GCTCTCGGAAACGAGAAC (.(((((....))))).) were -16 kcal/mol and 41.8 °C.
Taken in the same sequence, the figures for GCAGTCGAAAGACATGC ((((((....))).))) were -24.1 kcal/mol and 51.5 °C.
Taken in the same sequence, the figures for GCGAGCGAAAGCTCCGC ((((((....))).))) were -18.2 kcal/mol and 65.4 °C.
Take GCGAGAACGAAAGTTCGC (((..(((....)))))): in data set [1], the folding enthalpy was -15 kcal/mol. Further, the Tm in data set [2] was determined as 55.4 °C.
For GTTTGCGAAAGCACAAC ((((((....))).))) the same measures were -17.1 kcal/mol and 41.1 °C.
Regarding GGACGCGAAAGCGTATCC ((((((....)))..))), the folding enthalpy in data set [1] is -9.56 kcal/mol. For the same sequence, the Tm in data set [2] was 37.4 °C.
With GTGATCGAAAGATCTCAC ((((((....)))..))), the folding enthalpy in data set [1] was -11.4 kcal/mol. Besides, in data set [2], the Tm was determined as 39.1 °C.
Regarding GTTTCAGGAAACTAAAAC ((((.((....)).)))), in data set [1], the folding enthalpy was -8.21 kcal/mol. Besides, in data set [2], the Tm turned out to be 29.2 °C.
Taken in the same sequence, the figures for GACATAGGAAACTATGCC (.(((((....))))).) were -18.6 kcal/mol and 34.3 °C.
For CGATCGAAAGATCG (((((....))))), the folding enthalpy in data set [1] was -30.4 kcal/mol. Moreover, in data set [2], the Tm stood at 59.9 °C.
GCCTTTGCGAAAGCAGGC (((..(((....)))))): in data set [1], the folding enthalpy was -20.9 kcal/mol. The Tm in data set [2] is 50.3 °C.
Consider GGGCCCGAAAGGGCACCC ((((((....)))..))), for which the folding enthalpy in data set [1] was -9.72 kcal/mol. For the same sequence, the Tm in data set [2] stood at 65 °C.
For GTCTAGGGAAACCTAGGC (.(((((....))))).) the same measures were -24.7 kcal/mol and 46.2 °C.
For the sequence GATCCTTATAGGATC ((((((...)))))), the folding enthalpy in data set [1] is -32.5 kcal/mol. The Tm in data set [2] came out at 57.4 °C.
As for GAACTGGGAAACCAATTC (((.(((....))).))), the folding enthalpy in data set [1] is -12.7 kcal/mol. In data set [2], the Tm came to 29.2 °C.
Consider GATAAACGAAAGTTCATC (((.(((....))).))), for which, in data set [1], the folding enthalpy was -27.3 kcal/mol. Further, in data set [2], the Tm was 29.2 °C.
GATCGCTGTCGCGATC ((((((....)))))): the folding enthalpy in data set [1] is -30.2 kcal/mol. The Tm in data set [2] worked out at 68.4 °C.
Turning to GGGAATGCGAAAGCACCC (((..(((....)))))), the folding enthalpy in data set [1] is -19.4 kcal/mol. In addition, the Tm in data set [2] worked out at 42.3 °C.
Regarding GCTTCGCGAAAGCGCTGC ((..(((....)))..)), the folding enthalpy in data set [1] is -22.9 kcal/mol. Besides, in data set [2], the Tm was 41.4 °C.
For GCGTTCGAAAGAATCGC ((((((....))).))) the same measures were -33.5 kcal/mol and 50.2 °C.
GTGGACCGAAAGGTACAC (((.(((....))).))): in data set [1], the folding enthalpy is -30.4 kcal/mol. Moreover, in data set [2], the Tm was 67 °C.
For GCCCGGGGAAACCCGAGC ((.((((....)))).)) the same measures were -25.2 kcal/mol and 52.9 °C.
Consider CGGAGGAAACTCCG (((((....))))), for which, in data set [1], the folding enthalpy is -20.5 kcal/mol. Further, in data set [2], the Tm turned out to be 57.1 °C.
Taken in the same sequence, the figures for GTCAACGAAAGTTCGAC ((((((....))).))) were -25.7 kcal/mol and 38.4 °C.
Take GCCACTCGAAAGAGCGGC (((.(((....))).))): in data set [1], the folding enthalpy was -46.9 kcal/mol. Moreover, in data set [2], the Tm was 61.3 °C.
Take GATCGCGGAAACACGATC (((((.(....).))))): the folding enthalpy in data set [1] is -30.7 kcal/mol. In data set [2], the Tm worked out at 48.6 °C.
In the case of GGTGCCGAAAGGCGAACC ((((((....)))..))), the folding enthalpy in data set [1] was -15 kcal/mol. Also, in data set [2], the Tm worked out at 46.9 °C.
Regarding GGGATCCGAAAGGACCC (((.(((....)))))), the folding enthalpy in data set [1] was -36.5 kcal/mol. Further, the Tm in data set [2] was determined as 55.7 °C.
As to GGACCACGAAAGTGATCC (((.(((....))).))), the folding enthalpy in data set [1] was -29.1 kcal/mol. Besides, the Tm in data set [2] turned out to be 51.5 °C.
Taken in the same sequence, the figures for GTTATCGAAAGATAAAC ((((((....))).))) were -20.9 kcal/mol and 32.9 °C.
As to GGTAGAGGAAACTCTGCC ((.((((....)))).)), the folding enthalpy in data set [1] was -34.2 kcal/mol. For the same sequence, the Tm in data set [2] came out at 49.2 °C.
As for GGGATCGAAAGATGTCCC ((((((....)))..))), the folding enthalpy in data set [1] is -17.3 kcal/mol. For the same sequence, the Tm in data set [2] turned out to be 35.9 °C.
